# Data published in ChEMBL document CHEMBL1221358, “Application of a novel in silico high-throughput screen to identify selective inhibitors for protein-protein interactions” (Bioorg Med Chem Lett, 2010).
# Calls of active or inactive are those of the source. The calls are words filed in the database; no cut-off is given here.
# Experiments:
# [1] = target: Toll-like receptor 4 (Homo sapiens) (UniProt O00206); assay: Inhibition of TLR4 binding to […]
# [2] = target: T1, Toll-like receptor 6 (Mus musculus) (UniProt Q9EPW9); assay: Inhibition TLR6-mediated NO production in mouse RAW264.7 cells at 300 nM
# T1 sequence (whole entry): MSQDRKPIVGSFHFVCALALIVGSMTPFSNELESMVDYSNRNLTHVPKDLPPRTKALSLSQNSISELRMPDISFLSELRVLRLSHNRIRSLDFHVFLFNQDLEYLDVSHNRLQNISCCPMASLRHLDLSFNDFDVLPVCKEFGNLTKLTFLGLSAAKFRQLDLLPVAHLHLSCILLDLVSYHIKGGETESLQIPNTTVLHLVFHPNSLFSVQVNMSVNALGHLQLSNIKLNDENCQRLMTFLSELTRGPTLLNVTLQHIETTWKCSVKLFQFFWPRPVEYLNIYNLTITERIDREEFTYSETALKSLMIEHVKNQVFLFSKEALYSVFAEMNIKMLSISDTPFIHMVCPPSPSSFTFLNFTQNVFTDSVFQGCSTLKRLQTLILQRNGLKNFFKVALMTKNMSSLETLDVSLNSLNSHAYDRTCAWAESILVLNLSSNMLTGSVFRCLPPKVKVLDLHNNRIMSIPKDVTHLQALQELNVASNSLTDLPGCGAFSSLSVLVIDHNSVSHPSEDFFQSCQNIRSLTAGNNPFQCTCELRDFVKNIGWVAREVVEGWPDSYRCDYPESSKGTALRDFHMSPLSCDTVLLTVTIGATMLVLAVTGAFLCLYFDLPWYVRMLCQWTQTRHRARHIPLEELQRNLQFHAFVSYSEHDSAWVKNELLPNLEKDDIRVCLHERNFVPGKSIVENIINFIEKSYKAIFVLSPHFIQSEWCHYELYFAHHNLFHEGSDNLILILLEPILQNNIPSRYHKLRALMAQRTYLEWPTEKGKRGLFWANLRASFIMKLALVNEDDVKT
# [3] = target: T2, Toll-like receptor 4 (Mus musculus) (UniProt Q9QUK6); assay: Inhibition TLR4-mediated NO production in mouse RAW264.7 cells at 300 nM
# T2 sequence (whole entry): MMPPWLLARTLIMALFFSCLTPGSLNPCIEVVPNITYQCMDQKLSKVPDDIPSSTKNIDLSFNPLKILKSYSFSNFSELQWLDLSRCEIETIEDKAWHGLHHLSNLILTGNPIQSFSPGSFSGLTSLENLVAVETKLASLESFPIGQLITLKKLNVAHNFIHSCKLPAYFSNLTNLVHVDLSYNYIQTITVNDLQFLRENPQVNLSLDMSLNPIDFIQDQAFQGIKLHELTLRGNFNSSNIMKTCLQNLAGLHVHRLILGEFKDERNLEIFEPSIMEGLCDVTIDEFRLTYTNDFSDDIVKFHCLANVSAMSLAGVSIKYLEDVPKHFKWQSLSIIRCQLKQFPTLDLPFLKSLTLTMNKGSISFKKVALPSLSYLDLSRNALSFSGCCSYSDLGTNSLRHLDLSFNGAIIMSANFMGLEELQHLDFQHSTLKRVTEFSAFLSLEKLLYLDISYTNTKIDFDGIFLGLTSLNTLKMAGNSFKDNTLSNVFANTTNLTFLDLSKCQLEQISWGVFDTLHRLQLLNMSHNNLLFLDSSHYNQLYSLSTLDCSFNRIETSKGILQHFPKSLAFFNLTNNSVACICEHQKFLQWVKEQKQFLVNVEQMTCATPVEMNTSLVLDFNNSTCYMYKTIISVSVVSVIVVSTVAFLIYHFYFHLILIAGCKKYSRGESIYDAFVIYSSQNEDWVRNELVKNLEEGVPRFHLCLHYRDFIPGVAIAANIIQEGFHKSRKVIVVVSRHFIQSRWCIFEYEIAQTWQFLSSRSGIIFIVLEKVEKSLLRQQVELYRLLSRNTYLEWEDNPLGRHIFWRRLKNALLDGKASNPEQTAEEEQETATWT
# RAW264.7 = assay: Cytotoxicity against mouse RAW264.7 cells; assay type: cell-based
# [4] = target: T3, Toll-like receptor 3 (Mus musculus) (UniProt Q99MB1); assay: Inhibition TLR3-mediated NO production in mouse RAW264.7 cells at 300 nM
# T3 sequence (whole entry): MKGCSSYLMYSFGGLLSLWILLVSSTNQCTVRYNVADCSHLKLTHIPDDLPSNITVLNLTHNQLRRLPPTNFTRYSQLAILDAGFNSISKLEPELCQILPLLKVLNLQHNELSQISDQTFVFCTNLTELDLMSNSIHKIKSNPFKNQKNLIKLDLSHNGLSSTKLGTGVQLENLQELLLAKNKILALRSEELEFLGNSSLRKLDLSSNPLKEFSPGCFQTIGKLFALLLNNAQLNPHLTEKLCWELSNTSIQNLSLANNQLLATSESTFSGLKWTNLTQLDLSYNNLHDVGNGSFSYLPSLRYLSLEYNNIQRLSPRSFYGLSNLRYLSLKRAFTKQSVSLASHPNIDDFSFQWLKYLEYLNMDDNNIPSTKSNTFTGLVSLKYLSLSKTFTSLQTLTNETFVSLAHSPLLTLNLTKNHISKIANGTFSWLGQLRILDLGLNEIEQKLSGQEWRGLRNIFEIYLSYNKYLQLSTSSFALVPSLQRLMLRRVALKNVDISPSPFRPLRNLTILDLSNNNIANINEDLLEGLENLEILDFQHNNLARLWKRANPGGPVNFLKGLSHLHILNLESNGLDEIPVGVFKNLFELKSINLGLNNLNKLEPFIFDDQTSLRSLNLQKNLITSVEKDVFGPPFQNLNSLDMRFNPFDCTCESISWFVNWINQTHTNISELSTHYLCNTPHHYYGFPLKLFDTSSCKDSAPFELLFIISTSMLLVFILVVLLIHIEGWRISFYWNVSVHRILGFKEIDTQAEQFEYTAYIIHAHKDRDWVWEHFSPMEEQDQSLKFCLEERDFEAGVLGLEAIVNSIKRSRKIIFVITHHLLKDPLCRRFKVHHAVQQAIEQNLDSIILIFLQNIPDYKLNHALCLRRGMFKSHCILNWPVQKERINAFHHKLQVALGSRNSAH
# [5] = target: T4, Toll-like receptor 1 (Mus musculus) (UniProt Q9EPQ1); assay: Inhibition TLR1-mediated NO production in mouse RAW264.7 cells at 300 nM
# T4 sequence (whole entry): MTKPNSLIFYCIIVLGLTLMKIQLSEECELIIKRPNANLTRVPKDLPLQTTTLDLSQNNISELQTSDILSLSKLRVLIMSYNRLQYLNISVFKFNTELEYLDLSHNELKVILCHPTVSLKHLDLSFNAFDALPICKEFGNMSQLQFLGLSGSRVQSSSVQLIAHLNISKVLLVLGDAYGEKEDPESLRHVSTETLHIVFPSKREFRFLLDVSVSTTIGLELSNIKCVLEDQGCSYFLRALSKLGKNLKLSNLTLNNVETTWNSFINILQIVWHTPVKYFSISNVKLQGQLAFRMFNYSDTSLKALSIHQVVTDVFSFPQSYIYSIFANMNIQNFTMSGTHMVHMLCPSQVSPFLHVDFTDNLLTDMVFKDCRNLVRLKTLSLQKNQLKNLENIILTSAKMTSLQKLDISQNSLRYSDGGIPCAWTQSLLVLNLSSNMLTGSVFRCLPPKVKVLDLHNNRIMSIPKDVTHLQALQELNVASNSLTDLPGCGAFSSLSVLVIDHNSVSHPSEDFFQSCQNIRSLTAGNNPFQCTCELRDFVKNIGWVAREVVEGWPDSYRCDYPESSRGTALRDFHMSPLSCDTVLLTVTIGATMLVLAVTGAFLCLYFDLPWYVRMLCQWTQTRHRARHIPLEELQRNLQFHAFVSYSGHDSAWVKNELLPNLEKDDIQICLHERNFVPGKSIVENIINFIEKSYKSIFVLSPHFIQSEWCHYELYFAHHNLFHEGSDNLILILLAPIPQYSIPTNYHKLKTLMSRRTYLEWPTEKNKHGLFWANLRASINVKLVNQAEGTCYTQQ
# [6] = target: T5, Toll-like receptor 7 (Mus musculus) (UniProt P58681); assay: Inhibition TLR7-mediated NO production in mouse RAW264.7 cells at 300 nM
# T5 sequence (whole entry): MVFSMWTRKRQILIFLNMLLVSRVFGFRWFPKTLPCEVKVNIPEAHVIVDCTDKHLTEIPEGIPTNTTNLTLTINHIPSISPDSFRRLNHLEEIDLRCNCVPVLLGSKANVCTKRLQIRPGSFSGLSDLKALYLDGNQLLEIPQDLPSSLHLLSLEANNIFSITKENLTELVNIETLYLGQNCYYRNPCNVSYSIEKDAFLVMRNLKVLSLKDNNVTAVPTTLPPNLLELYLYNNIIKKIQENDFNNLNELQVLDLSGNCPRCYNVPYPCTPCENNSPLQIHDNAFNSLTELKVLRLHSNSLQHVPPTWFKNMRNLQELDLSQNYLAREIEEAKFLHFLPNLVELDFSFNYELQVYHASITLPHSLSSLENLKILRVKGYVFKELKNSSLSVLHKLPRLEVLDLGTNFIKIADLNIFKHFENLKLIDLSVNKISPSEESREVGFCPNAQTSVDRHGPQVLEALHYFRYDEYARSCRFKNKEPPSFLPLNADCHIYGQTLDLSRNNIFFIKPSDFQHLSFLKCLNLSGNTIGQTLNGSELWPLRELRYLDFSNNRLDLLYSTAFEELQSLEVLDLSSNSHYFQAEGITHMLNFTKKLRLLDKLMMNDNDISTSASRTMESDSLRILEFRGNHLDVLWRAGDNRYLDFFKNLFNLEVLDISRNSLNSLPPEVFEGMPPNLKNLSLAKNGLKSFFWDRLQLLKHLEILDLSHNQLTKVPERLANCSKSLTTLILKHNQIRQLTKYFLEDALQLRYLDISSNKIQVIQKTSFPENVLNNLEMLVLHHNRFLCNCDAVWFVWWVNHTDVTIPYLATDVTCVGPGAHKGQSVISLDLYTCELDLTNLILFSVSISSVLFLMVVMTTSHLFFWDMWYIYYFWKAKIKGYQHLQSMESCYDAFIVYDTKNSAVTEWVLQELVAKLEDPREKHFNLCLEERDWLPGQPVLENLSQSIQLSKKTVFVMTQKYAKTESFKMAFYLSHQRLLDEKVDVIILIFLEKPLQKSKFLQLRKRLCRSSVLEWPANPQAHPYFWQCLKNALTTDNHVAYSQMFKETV
# [7] = target: T2, Toll-like receptor 4 (Mus musculus); assay: Inhibition of LPS-induced TLR4 activation in mouse RAW264.7 cells at 200 nM to 200 uM; assay type: cell-based
# How it was run: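 RAW264.7 mouse macrophages plated at 2×10^5 cells/ml on glass-bottom dishes 18 h before imaging. Washed with HBSS/25 mM HEPES pH 7.4, then placed in warmed conditioned Hanks imaging medium. Live-cell frames taken every 7.5 s: 5 baseline frames, vehicle or antagonist added, 20 frames, then LPS (E. coli 0111:B4) added, 20 further frames. C5a added to non-responding dishes to confirm the cells could respond.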
# [8] = target: Toll-like receptor 2 (Mus musculus) (UniProt Q9QUN7); assay: Inhibition TLR2-mediated NO production in mouse RAW264.7 cells at 300 nM
# Toll-like receptor 2 (Mus musculus), sequence (Q9QUN7 whole entry): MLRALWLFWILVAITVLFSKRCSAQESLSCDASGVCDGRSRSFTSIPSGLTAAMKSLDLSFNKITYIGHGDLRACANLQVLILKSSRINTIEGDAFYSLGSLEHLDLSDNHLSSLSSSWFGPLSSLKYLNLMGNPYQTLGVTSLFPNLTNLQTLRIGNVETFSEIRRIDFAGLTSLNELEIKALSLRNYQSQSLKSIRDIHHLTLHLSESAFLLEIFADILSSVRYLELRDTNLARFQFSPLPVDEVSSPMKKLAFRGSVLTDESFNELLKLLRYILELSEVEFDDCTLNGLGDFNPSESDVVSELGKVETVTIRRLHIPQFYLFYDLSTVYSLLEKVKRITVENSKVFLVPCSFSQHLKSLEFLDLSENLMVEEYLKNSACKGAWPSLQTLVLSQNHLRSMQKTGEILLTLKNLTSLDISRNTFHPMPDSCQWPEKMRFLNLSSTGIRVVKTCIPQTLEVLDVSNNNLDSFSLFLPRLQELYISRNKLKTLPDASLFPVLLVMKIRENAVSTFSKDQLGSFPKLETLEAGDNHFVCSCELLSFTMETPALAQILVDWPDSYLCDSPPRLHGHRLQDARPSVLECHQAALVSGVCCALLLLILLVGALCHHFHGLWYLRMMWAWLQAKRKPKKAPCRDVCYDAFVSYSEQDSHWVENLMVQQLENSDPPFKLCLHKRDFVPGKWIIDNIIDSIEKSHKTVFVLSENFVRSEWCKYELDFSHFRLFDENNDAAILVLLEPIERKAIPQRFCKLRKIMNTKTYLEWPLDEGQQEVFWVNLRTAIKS
# Toll-like receptor 4 (Homo sapiens), sequence (O00206 whole entry): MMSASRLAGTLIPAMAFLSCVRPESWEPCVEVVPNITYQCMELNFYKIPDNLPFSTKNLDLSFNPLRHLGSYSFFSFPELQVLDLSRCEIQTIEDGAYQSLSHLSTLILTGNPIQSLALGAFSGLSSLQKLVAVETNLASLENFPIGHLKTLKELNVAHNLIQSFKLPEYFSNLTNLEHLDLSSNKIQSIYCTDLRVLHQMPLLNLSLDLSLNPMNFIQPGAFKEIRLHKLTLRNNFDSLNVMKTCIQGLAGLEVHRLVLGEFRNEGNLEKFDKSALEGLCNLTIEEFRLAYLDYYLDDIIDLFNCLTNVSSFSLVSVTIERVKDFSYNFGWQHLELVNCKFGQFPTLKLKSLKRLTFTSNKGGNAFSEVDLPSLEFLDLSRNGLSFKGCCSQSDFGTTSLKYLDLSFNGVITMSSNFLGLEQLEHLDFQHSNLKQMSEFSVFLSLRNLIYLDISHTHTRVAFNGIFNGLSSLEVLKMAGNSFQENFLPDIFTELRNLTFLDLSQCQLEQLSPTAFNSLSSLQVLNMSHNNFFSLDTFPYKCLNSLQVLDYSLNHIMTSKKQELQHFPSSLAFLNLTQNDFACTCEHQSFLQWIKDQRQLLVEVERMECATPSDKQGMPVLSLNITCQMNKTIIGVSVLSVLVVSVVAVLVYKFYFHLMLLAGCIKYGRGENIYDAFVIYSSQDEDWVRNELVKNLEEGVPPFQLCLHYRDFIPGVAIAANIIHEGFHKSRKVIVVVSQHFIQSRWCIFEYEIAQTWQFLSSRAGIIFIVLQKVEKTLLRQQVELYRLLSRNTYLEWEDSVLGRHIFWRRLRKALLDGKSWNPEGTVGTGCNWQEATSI
SMILES,Activity [1],Activity [2],Activity [3],Activity (RAW264.7),Activity [4],Activity [5],Activity [6],Activity [7],Activity [8]
CCOc1ccc(OCC(O)CN(C)Cc2c(C)nn(Cc3ccccc3Cl)c2C)cc1 (configuration not stated),Active,inactive,Active,Non-toxic,inactive,inactive,inactive,Active,inactive
CC(C)CC(=O)Nc1ccc(OC(=O)C23CC4CC(CC(C4)C2)C3)cc1,Active,,,Non-toxic,,,,Active,
